Results: ChEMBL document CHEMBL3867457, “Cytotoxic Ceanothane- and Lupane-Type Triterpenoids from the Roots of Ziziphus jujuba” (J Nat Prod, 2016)

test: Cytotoxicity against human HepG2 cells assessed as reduction in cell viability measured after 48 hrs by MTT assay; assay type: functional, cell-based; details: HepG2, 48 h
Procedure, shortened: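 HepG2 cells grown in DMEM with 10% FBS, penicillin/streptomycin, 5% CO2, 37 °C; seeded at 5 × 10^4 cells/mL, attached 12 h. Compounds in DMSO at 1, 5, 10, 25 μM for 48 h; docetaxel positive control. MTT added for 4 h, formazan dissolved in DMSO, absorbance 550 nm. Viability relative to control wells; IC50 with 95% CI by log-concentration regression; three independent replicates.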

`C=C(C)[C@@H]1CC[C@]2(C(=O)O)CC[C@]3(C)[C@H](CC[C@@H]4[C@@]5(C)C[C@@H](OC(=O)/C=C/c6ccc(O)cc6)[C@H](O)C(C)(C)[C@@H]5CC[C@]43C)[C@@H]12` and `C=C(C)[C@@H]1CC[C@]2(C(=O)O)CC[C@]3(C)[C@H](CC[C@@H]4[C@@]5(C)C[C@@H](OC(=O)/C=C\c6ccc(O)cc6)[C@H](O)C(C)(C)[C@@H]5CC[C@]43C)[C@@H]12` are within 1.5-fold of each other in IC50: 2 µM for the first, 2.1 µM for the second.

Compared with `C=C(C)[C@@H]1CC[C@]2(C(=O)O)CC[C@]3(C)[C@H](CC[C@@H]4[C@@]5(C)[C@@H](C(=O)OC)[C@H](OC(=O)c6ccc(O)c(OC)c6)C(C)(C)[C@@H]5CC[C@]43C)[C@@H]12`, `C=C(C)[C@@H]1CC[C@]2(C(=O)O)CC[C@]3(C)[C@H](CC[C@@H]4[C@@]5(C)[C@@H](C(=O)O)[C@H](OC(=O)c6ccc(O)c(OC)c6)C(C)(C)[C@@H]5CC[C@]43C)[C@@H]12` is higher in IC50: 1.9 µM for the first, over 10 µM for the second.

Compared with `C=C(C)[C@@H]1CC[C@]2(C(=O)O)CC[C@]3(C)[C@H](CC[C@@H]4[C@@]5(C)C[C@@H](OC(=O)c6ccc(O)cc6)[C@H](O)C(C)(C)[C@@H]5CC[C@]43C)[C@@H]12`, `C=C(C)[C@@H]1CC[C@]2(C(=O)O)CC[C@]3(C)[C@H](CC[C@@H]4[C@@]5(C)C[C@@H](OC(=O)c6ccc(O)c(O)c6)[C@H](O)C(C)(C)[C@@H]5CC[C@]43C)[C@@H]12` is higher in IC50: 2.9 µM for the first, over 10 µM for the second.

Compared with `C=C(C)[C@@H]1CC[C@]2(C(=O)O)CC[C@]3(C)[C@H](CC[C@@H]4[C@@]5(C)[C@@H](C(=O)OC)[C@H](OC(=O)c6ccc(O)c(O)c6)C(C)(C)[C@@H]5CC[C@]43C)[C@@H]12`, `C=C(C)[C@@H]1CC[C@]2(C(=O)O)CC[C@]3(C)[C@H](CC[C@@H]4[C@@]5(C)[C@@H](C(=O)O)[C@H](OC(=O)c6ccc(O)c(O)c6)C(C)(C)[C@@H]5CC[C@]43C)[C@@H]12` is higher in IC50: 2.8 µM for the first, over 10 µM for the second.

Going from `C=C(C)[C@@H]1CC[C@]2(C(=O)O)CC[C@]3(C)[C@H](CC[C@@H]4[C@@]5(C)[C@H](C(=O)O)[C@H](OC(=O)c6ccc(O)c(OC)c6)C(C)(C)[C@@H]5CC[C@]43C)[C@@H]12` to `C=C(C)[C@@H]1CC[C@]2(C(=O)O)CC[C@]3(C)[C@H](CC[C@@H]4[C@@]5(C)[C@H](C(=O)O)[C@H](OC(=O)c6ccc(O)cc6)C(C)(C)[C@@H]5CC[C@]43C)[C@@H]12`, the IC50 rises from 3.9 µM to over 10 µM.

`C=C(C)[C@@H]1CC[C@]2(C(=O)O)CC[C@]3(C)[C@H](CC[C@@H]4[C@@]5(C)C[C@@H](OC(=O)c6ccccc6)[C@H](O)C(C)(C)[C@@H]5CC[C@]43C)[C@@H]12` and `C=C(C)[C@@H]1CC[C@]2(C(=O)O)CC[C@]3(C)[C@H](CC[C@@H]4[C@@]5(C)C[C@@H](O)[C@H](O)C(C)(C)[C@@H]5CC[C@]43C)[C@@H]12` [ALPHITOLIC ACID] cannot be ordered by IC50: over 10 µM for the first, over 10 µM for the second.

First: C=C(C)[C@@H]1CC=C2CC[C@]3(C(=O)O)[C@H](CC[C@@H]4[C@@]5(C)C=C[C@](C)(CO)[C@@H]5CC[C@]43C)[C@H]21
Second: C=C(C)[C@@H]1CC[C@]2(C(=O)O)CC[C@]3(C)[C@H](CC[C@@H]4[C@@]5(C)[C@@H](C(=O)O)[C@H](O)[C@](C)(CO)[C@@H]5CC[C@]43C)[C@@H]12
The IC50 of the first is lower: 4.9 µM for the first, over 10 µM for the second. The first is the more potent here.

`C=C(C)[C@@H]1CC[C@]2(C(=O)O)CC[C@]3(C)[C@H](CC[C@@H]4[C@@]5(C)[C@H](C(=O)OC)[C@H](O)C(C)(C)[C@@H]5CC[C@]43C)[C@@H]12` and `C=C(C)[C@@H]1CC[C@]2(C(=O)O)CC[C@]3(C)[C@H](CC[C@@H]4[C@@]5(C)[C@@H](C(=O)O)[C@H](O)C(C)(C)[C@@H]5CC[C@]43C)[C@@H]12` [CEANOTHIC ACID] cannot be ordered by IC50: over 10 µM for the first, over 10 µM for the second.

`C=C(C)[C@@H]1CC[C@]2(C(=O)O)CC[C@]3(C(=O)O)[C@H](CC[C@@H]4[C@@]5(C)[C@@H](C(=O)OC)CC(C)(C)[C@@H]5CC[C@]43C)[C@@H]12` and `C=C(C)[C@@H]1CC[C@]2(C(=O)O)CC[C@]3(C(=O)O)[C@H](CC[C@@H]4[C@@]5(C)[C@@H](C(=O)O)CC(C)(C)[C@@H]5CC[C@]43C)[C@@H]12` cannot be ordered by IC50: over 10 µM for the first, over 10 µM for the second.

`C=C(C)[C@@]12CC[C@@]3(CC[C@]4(C(=O)O)[C@H](CC[C@@H]5[C@@]6(C)[C@@H](C(=O)O)CC(C)(C)[C@@H]6CC[C@]54C)[C@H]31)C(=O)O2` and `C=C(C)[C@@H]1CC[C@]2(C(=O)O)CC[C@]3(C(=O)O)[C@H](CC[C@@H]4[C@@]5(C)[C@@H](C(=O)OC)[C@H](O)C(C)(C)[C@@H]5CC[C@]43C)[C@@H]12` cannot be ordered by IC50: over 10 µM for the first, over 10 µM for the second.

`C=C(C)[C@@H]1CC[C@]2(C(=O)O)CC[C@]3(C)[C@H](CC[C@@H]4[C@@]5(C)[C@@H](C(=O)O)[C@H](OC(=O)c6ccc(O)cc6)C(C)(C)[C@@H]5CC[C@]43C)[C@@H]12` and `C=C(C)[C@@H]1CC[C@]2(C(=O)O)CC[C@]3(C)[C@H](CC[C@@H]4[C@@]5(C)[C@H](C(=O)O)[C@H](O)C(C)(C)[C@@H]5CC[C@]43C)[C@@H]12` [EPICEANOTHIC ACID] cannot be ordered by IC50: over 10 µM for the first, over 10 µM for the second.

Going from `C=C(C)[C@@H]1CC[C@]2(C(=O)O)CC[C@]3(C)[C@H](CC[C@@H]4[C@@]5(C)C(C=O)=CC(C)(C)[C@@H]5CC[C@]43C)[C@@H]12` to `C=C(C)[C@@H]1CC[C@]2(C(=O)O)CC[C@]3(C)[C@H](CC[C@@H]4[C@@]5(C)CC[C@H](O)C(C)(C)[C@@H]5CC[C@]43C)[C@@H]12` [BETULINIC ACID], the IC50 rises from 2 µM to 5.9 µM (3-fold). The first is the more potent here.

For `CC(=O)O[C@@]12CO[C@@H]1C[C@H](O)[C@@]1(C)C(=O)[C@H](O)C3=C(C)[C@@H](OC(=O)[C@H](O)[C@@H](NC(=O)OC(C)(C)C)c4ccccc4)C[C@@](O)([C@@H](OC(=O)c4ccccc4)[C@H]21)C3(C)C` [DOCETAXEL ANHYDROUS], the IC50 was 8.3 µM.
